Screening results (PubChem BioAssay)
Only some compounds are listed: those with a hit (about 3.5% of all), similar ones and a draw of the others.
MrgX1 agonist = agonists of human MrgX1 receptor, primary screen, HEK293 cells, Fluo-4 calcium flux; Fluo-4 calcium fluorescence, agonist mode; stronger effect = higher value; B-score at 10 µM; 0.44% of 310,000 active; AID 588627, 2011;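 active means calcium response B-score plate-corrected fluorescence ratio at least 3 library SD, with starting fluorescence B-score inside 5 SD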
Target sequence (Q96LB2 whole entry, looked up): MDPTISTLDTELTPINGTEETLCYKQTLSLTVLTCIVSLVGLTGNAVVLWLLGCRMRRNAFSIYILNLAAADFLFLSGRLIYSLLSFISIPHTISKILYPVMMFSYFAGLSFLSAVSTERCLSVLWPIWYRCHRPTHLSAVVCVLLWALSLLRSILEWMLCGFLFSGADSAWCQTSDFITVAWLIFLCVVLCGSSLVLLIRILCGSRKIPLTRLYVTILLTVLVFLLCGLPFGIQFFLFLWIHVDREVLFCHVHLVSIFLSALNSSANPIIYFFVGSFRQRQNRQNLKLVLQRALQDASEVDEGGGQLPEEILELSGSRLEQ
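Material: MrgX1-expressing HEK293 cells / Dosing: compound as first of three additions / Incubation: overnight seeding, then 1 h dark dye loading / Signal: Fluo-4 NW calcium fluorescence / Evaluation: B-scored fluorescence response ratio / Benchmarks: positive and negative control wells on each plate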
RGS4 pot = RGS4 potentiators or activators, primary screen, cell-based, HEK293 M3R inducible RGS4, calcium flux. carbachol calcium flux Fluo4; stronger effect = lower value. B-score at 10 µM. 0.92% of 310,000 active. AID 463111, 2010;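 active means B-score of the integrated calcium signal more than 4 SD below the library mean, with starting fluorescence not abnormally high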;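 further: negative B-score means reduced calcium response which marks RGS4 activation or potentiation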
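Detection: kinetic calcium fluorescence imaging with Fluo4-AM dye, 2 µM / Material: HEK293 cells with stable M3R and inducible RGS4 / Schedule: recording 10 s baseline at 1 Hz, 100 s post-agonist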
MrgX1 allo act = positive allosteric modulators of MrgX1, primary screen, HEK293 cells, Fluo-4 calcium flux; B-score at 10 µM; 0.63% of 310,000 active; FDSS; stronger effect = higher value; AID 588675, 2011;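 active means plate-corrected calcium response at least 3 library SD above typical, normal starting fluorescence, not activating the receptor alone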;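 further: compound read alongside a low EC10 to EC30 dose of BAM8-22 agonist; peak minus trough fluorescence over baseline measured at the second addition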
RGS4 block = RGS4 inhibitors, primary screen, cell-based, HEK293 M3R inducible RGS4, calcium flux. Fluo-4 calcium flux; stronger effect = higher value; triggered by carbachol at its EC20. B-score at 10 µM. 0.45% of 310,000 active. AID 463165, 2010;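 active means B-score, a plate-corrected calcium signal, over three deviations above library mean, with baseline fluorescence within five deviations of library mean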;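 further: RGS4 expression induced by doxycycline in cells with stable M3 receptor; B-score is computed from the integrated fluorescence ratio over baseline after carbachol; higher B-score means a larger calcium signal and so more RGS4 inhibition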
Target sequence (P49798 whole entry, looked up): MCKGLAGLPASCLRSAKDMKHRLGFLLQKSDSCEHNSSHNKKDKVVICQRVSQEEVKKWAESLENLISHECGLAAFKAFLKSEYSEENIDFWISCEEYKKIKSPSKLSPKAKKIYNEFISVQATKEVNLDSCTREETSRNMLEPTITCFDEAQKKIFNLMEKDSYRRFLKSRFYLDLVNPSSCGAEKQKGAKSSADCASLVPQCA
MrgX1 antag = antagonists of human MrgX1 receptor, primary screen, HEK293 cells, Fluo-4 calcium flux; AID 588676, 2011; Mas-related G-protein coupled receptor member X1 (Homo sapiens), Q96LB2; B-score at 10 µM; BAM8-22 antagonism; stronger effect = lower value; 1.3% of 310,000 active;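 active means calcium-response B-score plate-corrected more than 3 library SD below zero, starting fluorescence within 5 deviations, no agonist response on first addition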;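 further: peak minus trough fluorescence over baseline after final BAM8-22 challenge near maximal dose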
Numbers without * were called inactive; i = inactive; x = not tested or not shown.

SMILES	MrgX1 agonist	RGS4 pot	MrgX1 allo act	RGS4 block	MrgX1 antag
COc1cccc(C2/C(=C(/O)c3ccc4c(c3)CC(C)O4)C(=O)C(=O)N2CC2CCCO2)c1 (stereo not given)	i	i	i	i	i
COc1ccccc1CN1CCC(CNS(=O)(=O)c2cc(-c3cc(C)no3)ccc2OC)CC1	i	-7.56*	i	i	i
CCOc1ccccc1N1CCN(C(=O)c2cc(-c3cc(OC)ccc3OC)nc3ccccc23)CC1	i	-7.42*	i	i	i
O=[N+]([O-])c1cccc(/C=N/Nc2nc(NCc3ccccc3)nc(N3CCOCC3)n2)c1O	33.9*	i	i	i	i
CCCCCC(=O)Nc1cc(S(=O)(=O)N2CCOCC2)ccc1N1CCCCC1	i	i	i	i	i
O=S(=O)(Nc1ccc(-n2cccc2)cc1)c1ccccc1	i	i	i	i	i
Cc1ccccc1NC(=O)C1CCCN(S(=O)(=O)c2cnc[nH]2)C1 (stereo not given)	i	i	i	i	i
CC(=O)NC(CC(=O)N1CCCC1)c1ccccc1 (stereo not given)	i	i	i	i	-5.26*
Cc1nc(N/N=C/c2ccccc2)nc(N(C)c2ccccc2)c1[N+](=O)[O-]	i	i	i	i	-7.61*
COc1ccc(/C=C/C(=O)Nc2ccccc2C)cc1S(=O)(=O)N1CCOCC1	i	i	7.95*	i	i
COC(=O)c1ccc2c(c1)C(C)(C)C(/C=C/c1ccccc1O)=[N+]2C	i	-7.25*	i	i	i
Cc1noc(C)c1COC(=O)c1cccc(S(=O)(=O)N2CCOCC2)c1	i	i	i	i	i
O=c1cc(C(F)(F)F)nc(SCc2cccc3ccccc23)[nH]1	i	i	i	i	-5.13*
CCn1c(C)nc2cc(C(=O)NNC(=O)Nc3ccc(Cl)cc3)ccc21	i	i	i	i	i
Cc1ccc(Cl)cc1N1CCN(C(=O)c2cc3c(=O)n(C)c4ccccc4c3n2C)CC1	i	-7.17*	i	i	i
Cc1cc[n+](CC[n+]2ccc(C)cc2)cc1	i	i	i	i	i
COc1ccc(OC)c(N=CC2=C(O)CC(C)(C)CC2=O)c1	i	i	i	i	i
COc1ccc(C(=O)NC(C)CCCC(C)(C)O)cc1OC1CCN(C(C)=O)CC1 (stereo not given)	i	i	i	i	i
CC(=O)N(c1nnc(-c2ccc(C)cc2)s1)C1CCCC1	i	i	i	i	i
Cc1ccc(C)c(NS(=O)(=O)c2cc3c4c(c2)CC(=O)N4CCC3)c1	i	i	i	i	i
Cc1cccc(CSC2=NCCN2S(=O)(=O)c2ccc(F)cc2)c1	i	i	i	i	i
CCN1CCCC1CNC(=O)c1ccc(Sc2ccc(F)cc2)c([N+](=O)[O-])c1 (stereo not given)	i	-9.93*	i	i	i
COc1cccc(NC(=O)CCNS(=O)(=O)c2ccc3c(c2)CC(C)N3C(=O)C2CC2)c1 (stereo not given)	i	i	i	i	i
CC(=O)Oc1ccc(C(=O)Nc2cccc(C(=O)Nc3ccccc3C(=O)O)c2)cc1	i	i	i	i	i
CCOc1ccc(S(=O)(=O)N(C)CC(=O)NC2CCCC2)cc1	i	i	i	i	i
SMILES	MrgX1 agonist	RGS4 pot	MrgX1 allo act	RGS4 block	MrgX1 antag
COC(=O)C1CCN(CC(=O)Nc2cc(Cl)ccc2OC)CC1	i	i	20.9*	i	i
CSc1ccccc1NC(=O)CN1CCCCC1C (stereo not given)	i	i	i	i	i
COC(=O)C1(C(=O)OC)NOC2C(=O)N(c3ccccc3)C(=O)C21 (stereo not given)	i	i	i	i	-5.71*
Nc1nc(-c2ccc(Br)cc2)cs1	i	i	i	i	i
COc1ccc(-c2cn[nH]c2-c2ccc(OCc3ccc([N+](=O)[O-])cc3)cc2O)cc1OC	i	i	i	i	i
CC(C)N(CCC(=O)c1ccc2ccccc2c1)Cc1ccccc1	38.9*	x	i	x	i
CCCCCCCCNC(C)C(O)c1ccc(SC(C)C)cc1 (stereo not given)	i	-6.95*	i	i	i
CC(C)c1ccc(/C=C/C(=O)NC(=S)Nc2ccc(CN3CCOCC3)cc2)cc1	i	-8.79*	i	i	i
O=c1c2ccccc2c(/C=N/c2nnc(Cc3ccccc3)s2)c(O)n1-c1ccc(Cl)cn1	i	i	15.7*	i	i
CCN(CC)CCn1c(SCC(=O)Nc2cccc(OC)c2)nc2c(sc3ccccc32)c1=O	i	i	i	i	i
CCc1cc(CN2CCOCC2)c(NC(=O)c2ccccc2)s1	i	i	i	i	i
CCCN1C(=O)/C(=C/c2ccc(N3CCOCC3)cc2)NC1=S	i	i	i	i	-6.08*
COc1ccc(CNC(=O)CN(C(=O)c2snc(C(N)=O)c2N)c2ccccc2F)cc1	i	i	6.49*	i	i
Cc1cccc(NC(=O)C23CCC(C)(/C(=N/O)C2)C3(C)C)c1 (stereo not given)	i	i	i	i	-5.8*
O=C(CC(Nc1ccc(F)cc1)c1ccccc1)c1ccccc1 (stereo not given)	i	i	i	i	i
NC(=S)N/N=C/c1c[nH]c2ccc(OCc3ccccc3)cc12	i	-7.12*	i	i	i
CCCN1CCN(CCCNC(=O)CN2C(=O)C(CC)Oc3ccccc32)CC1 (stereo not given)	i	i	i	i	i
COc1ccccc1N1CCN(C2CCC(C)CC2)CC1 (stereo not given)	i	i	i	i	i
CCc1noc(C)c1C(=O)Nc1nc(-c2ccc(OC)c(OC)c2)cs1	i	i	i	i	i
Cc1nn(-c2ccccc2)c(N2CCCC2)c1/C=N/Nc1ccc(S(=O)(=O)Nc2ccccc2)cc1[N+](=O)[O-]	i	i	i	i	-5.05*
CCn1c(O)c(/C=N/N=C/c2ccccc2)c2ccc(C3=NNC(=O)CC3)cc21	i	i	i	i	-4.76*
Cc1cc(CNC(=O)C(C)n2nc(C)c([N+](=O)[O-])c2C)c2ccccc2n1 (stereo not given)	i	i	i	i	i
